In ChEMBL document CHEMBL1133692, “Modeling of the inhibition of retroviral integrases by styrylquinoline derivatives” (J Med Chem, 2000) one finds IC50 data, which are given here for 14 compounds.

Bounds are passed on as bounds.

Experiment [1] concerns the target Gag-Pol polyprotein (Rous sarcoma virus (strain Prague C) (RSV-PrC), UniProt P03354). The experiment is described as follows: Inhibition of rous sarcoma virus (RSV) Integrase. The procedure, abridged:
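His-tagged RSV integrase catalytic core expressed in E. coli BL21(DE3) (IPTG 1 mM, 3 h, 37 °C) and purified on Ni-NTA. Disintegration assay used 0.5 pmol 5′-32P-labeled annealed DRSV oligonucleotide with 2 pmol core in Tris buffer pH 7.2 for 1 h at 37 °C. Products were resolved on a 15% denaturing polyacrylamide gel and quantified by phosphorimager. IC50 is the concentration halving activity.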

The target of experiment [2] is Human immunodeficiency virus type 1 integrase (Human immunodeficiency virus 1, UniProt Q7ZJM1). The experiment is described as follows: Inhibition of human immunodeficiency virus-1 (HIV-1) integrase. The procedure, abridged: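 Disintegration assay with His-tagged HIV-1 integrase catalytic core, expressed in E. coli BL21(DE3) and Ni-NTA purified. Substrate was 0.5 pmol of 5′-32P-labelled, self-annealed DHIV oligonucleotide, reacted with 2 pmol core in Tris buffer pH 7.2 for 1 h at 37 °C. Products were resolved on 15% denaturing polyacrylamide gel and quantified by phosphorimaging. IC50 is the drug concentration halving enzyme activity.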
Human immunodeficiency virus type 1 integrase, sequence (Q7ZJM1 whole entry): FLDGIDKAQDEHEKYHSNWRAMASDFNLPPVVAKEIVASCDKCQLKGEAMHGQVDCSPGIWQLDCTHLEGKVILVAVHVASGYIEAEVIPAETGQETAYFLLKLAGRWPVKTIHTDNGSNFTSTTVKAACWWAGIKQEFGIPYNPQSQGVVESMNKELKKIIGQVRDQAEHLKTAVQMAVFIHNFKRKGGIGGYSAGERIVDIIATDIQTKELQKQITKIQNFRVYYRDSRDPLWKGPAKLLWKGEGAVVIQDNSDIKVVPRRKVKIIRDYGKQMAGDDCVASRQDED

Gag-Pol polyprotein, sequence (P03354 1281-1567 limits assumed): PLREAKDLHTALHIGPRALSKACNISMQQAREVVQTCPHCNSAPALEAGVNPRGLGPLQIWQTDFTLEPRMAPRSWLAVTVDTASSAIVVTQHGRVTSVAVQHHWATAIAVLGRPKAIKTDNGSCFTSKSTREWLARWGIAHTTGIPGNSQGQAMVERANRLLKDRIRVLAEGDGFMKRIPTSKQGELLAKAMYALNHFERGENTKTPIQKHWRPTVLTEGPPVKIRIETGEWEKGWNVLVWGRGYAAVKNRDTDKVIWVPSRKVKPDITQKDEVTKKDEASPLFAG

As a reminder, the IC50 is the midpoint of a concentration-inhibition curve. A low value points to greater potency. The compound `CC(=O)Oc1cccc2ccc(/C=C/c3ccccc3)nc12` registered a concentration for half-maximal inhibition (IC50) in experiment [1] greater than 100 µM.
`O=C(O)c1ccc2ccc(/C=C/c3ccc(O)cc3)nc2c1O`: the IC50 in experiment [1] stood at 20.9 µM. In other words, the double-digit micromolar range.
For `O=C(O)c1ccc2ccc(/C=C/c3ccc(O)c(O)c3)nc2c1O`, in experiment [1], the IC50 was determined as 2.3 µM.
The compound `Nc1cccc2ccc(/C=C/c3ccc(O)c(O)c3)nc12` had an IC50 in experiment [1] greater than 100 µM.
`O=C(O)c1ccc2ccc(/C=C/c3ccc(O)cc3O)nc2c1O`: the figures for the IC50 in experiment [1] and in experiment [2] were 38.3 µM and 2.5 µM, respectively.
With `N#Cc1ccc2ccc(/C=C/c3ccc(O)c(O)c3)nc2c1O`, it took 38 µM to reach half-maximal inhibition in experiment [1] (IC50).
In the case of `Oc1cccc2ccc(/C=C/c3ccccc3)nc12`, the IC50 in experiment [1] is greater than 100 µM.
The compound `O=C(O)c1ccc2ccc(/C=C/c3cc(O)c(O)c(O)c3)nc2c1O` came in with a 50% inhibitory concentration (IC50) in experiment [1] of 2.1 µM.
Turning to `O=[N+]([O-])c1cccc2ccc(/C=C/c3ccc(O)c(O)c3)nc12`, the half-maximal inhibitory concentration (IC50) in experiment [1] is greater than 100 µM.
In experiment [1], `O=C(O)c1ccc2ccc(/C=C/c3ccccc3)nc2c1O` displayed an IC50 of 10.3 µM. This lies in the double-digit micromolar range.
The compound `O=C(O)c1cc(/C=C/c2ccc3ccc(C(=O)O)c(O)c3n2)ccc1O` yielded an IC50 in experiment [1] of 7.4 µM.
On the same count and under the same terms, under `Cc1ccc2cccc(OC(=O)/C=C/c3ccc(O)c(O)c3)c2n1` stands greater than 100 µM.
With `CC(=O)Oc1ccc(/C=C/c2ccc3cccc(OC(C)=O)c3n2)cc1OC(C)=O`, the 50% inhibitory concentration (IC50) in experiment [1] is greater than 100 µM.
In experiment [1], `Oc1ccc(/C=C/c2ccc3cccc(O)c3n2)cc1O` registered an IC50 of 65.1 µM.
